Source: PubChem (Broad Institute)
Compounds with a hit are over-represented: about 2.1% of the library has one in this group of screens.
PAX8 inh HTS: lowers PAX8-driven luciferase in RMG-I cells | RMG-I TPO-luciferase reporter, SteadyGlo, 24 h | inhibition, % at 12.6 µM | 360,000 compounds, 1.2% hits | AID 652154;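 active means mean replicate inhibition at least 60% with every replicate also reaching 60%; inconclusive means only one of the two criteria is met; inactive means mean below 60% and not all replicates reaching 60%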;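 further: luciferase light reporting Pax8 driven TPO promoter activity; plate controls were median of neutral control wells for no effect and mitoxantrone controls for full effect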
INS-1E GSIS act: GLuc luminescence reporter in INS-1E cells, primary screen for activators of glucose-dependent secretion of insulin | INS-1E GLuc reporter insulin secretion, 2-3 h | activation, % at 16.6 µM | 370,000 compounds, 0.61% hits | AID 743287;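 active means lowest replicate activation of at least 40%, so every replicate reaches that level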;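 further: 0% = median of neutral control wells and 100% = median of IBMX positive control wells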
EWS-Fli block: EWS/Fli transcriptional activity inhibition; A673 NR0B1-luciferase reporter, viability-normalised; inhibition, % at 12.6 µM; 350,000 compounds, 0.67% hits; AID 651661;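 active means mean inhibition of at least 50% after viability correction, with every replicate also passing that limit; inconclusive means mean reaches 50% but only one of two replicates passes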;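 further: firefly luciferase signal divided by Alamar Blue viability fluorescence both relative to DMSO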
MLL AF4-AF9 inh: inhibitors of human MLL-AF4/AF9 interaction. P42568. AlphaScreen, biotin-AF4 peptide binding to FLAG-AF9. inhibition, % at 10 µM. 350,000 compounds, 0.47% hits. AID 651704;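 active means every replicate reaching a set inhibition limit, whatever the replicate mean, cut at about 25% in these data; inconclusive means mean inhibition reaches that limit but some replicates miss it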;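 further: 0% = plate neutral control median and 100% = total signal loss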
Target sequence (P42568 whole entry, looked up): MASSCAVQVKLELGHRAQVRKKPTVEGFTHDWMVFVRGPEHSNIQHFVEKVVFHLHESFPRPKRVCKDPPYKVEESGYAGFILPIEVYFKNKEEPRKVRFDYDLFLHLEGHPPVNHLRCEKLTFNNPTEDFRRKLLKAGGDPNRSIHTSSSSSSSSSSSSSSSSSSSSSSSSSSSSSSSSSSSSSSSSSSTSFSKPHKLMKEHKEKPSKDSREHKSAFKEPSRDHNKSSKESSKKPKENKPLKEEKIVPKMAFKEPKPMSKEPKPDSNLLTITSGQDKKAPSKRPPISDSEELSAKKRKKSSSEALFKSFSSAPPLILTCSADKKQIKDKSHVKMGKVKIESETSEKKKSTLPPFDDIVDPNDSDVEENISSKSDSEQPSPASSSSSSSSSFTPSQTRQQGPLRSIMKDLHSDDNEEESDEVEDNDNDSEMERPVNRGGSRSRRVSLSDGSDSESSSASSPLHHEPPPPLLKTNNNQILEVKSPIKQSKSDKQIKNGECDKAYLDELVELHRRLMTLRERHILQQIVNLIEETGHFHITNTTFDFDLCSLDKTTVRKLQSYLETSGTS
PGC1a acetyl inh: modulators of PGC1a acetylation. inhibition, % at 15.6 µM. U2OS PGC1a acetylation, AlphaScreen anti-acetyl-lysine; with virally co-expressed GCN5 acetyltransferase. 350,000 compounds, 0.17% hits;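 active means every replicate shows inhibition of at least 40%; inconclusive means mean inhibition at least 40% but some replicate below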;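 further: 0% = neutral control wells and 100% = positive control wells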
XiGFP reactiv: activators of X-chromosome reactivation in mouse fibroblasts; activation, % at 7.58 µM; AID 743238; XiGFP mouse fibroblasts, % GFP-positive cells imaging, 3 d; cells co-treated with 5-aza-dC sensitizer; scaled so ellipticine positive control = 100%; 360,000 compounds, 0.055% hits;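 active means mean normalized replicate activation at least 10% and every replicate at or above 10%; inconclusive means only one of the two criteria met; inactive means mean below 10% and not all replicates reach 10%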;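 further: 0% = median of on-plate neutral control wells and 100% = ellipticine 6 µM median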
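Assay system: SV40-immortalized XiGFP fibroblast cells, line 68-5-11; buffer or medium: DMEM plus 5-aza-dC sensitizer; compound: one concentration, pinned; timing: compounds 3 days, fix/stain 15 min at room temperature; benchmarks: positive control ellipticine, 6 µM final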
Alpha interfer: AlphaScreen signal interference counter-screen hit. shares compounds with MLL AF4-AF9 inh. signal luminescence. AC50, µM (top dose mostly 12 µM), without a hit: at the top dose activity change, negative = inhibition. 530 compounds, 45% hits. AID 720494; cut-off not given, nearly all actives have AC50 up to about 14 µM
Numbers without * were called inactive; ? = inconclusive; . = no result shown.

SMILES | PAX8 inh HTS | INS-1E GSIS act | EWS-Fli block | MLL AF4-AF9 inh | PGC1a acetyl inh | XiGFP reactiv | Alpha interfer
Fc1ccc(CNc2ccn3nc(-c4ccccc4)cc3n2)cc1 | -174 | . | -97 | -7 | . | 0 | .
Cc1cccc(NC2=C(NCCO)C(=O)c3ccccc3C2=O)c1 | 25 | 70 | -11 | 49* | 13 | 0 | -26%
NCCc1c(-c2ccccc2)n(-c2ccccc2)c2ccccc12 | -6 | 19 | 13 | 47* | -16 | 0 | 14µM*
O=C(CNCc1ccco1)Nc1ccc(N2CCCCCC2)cc1 | -11 | -2 | 8 | 29* | . | 0 | -37%
C[C@@H]1NC(=O)N[C@@H]1CCCCCC(=O)O | 10 | . | -1 | 90* | 5 | 0 | 1.1µM*
Cc1noc(C)c1S(=O)(=O)Nc1ccc2c(c1)C(=O)N([C@@H](C)CO)C[C@@H](C)[C@@H](CN(C)C(=O)Nc1ccc(C(F)(F)F)cc1)OCCCC[C@H](C)O2 | 39 | -10 | 1 | -2 | 7 | 0 | .
C[C@@H]1CN([C@@H](C)CO)C(=O)Cc2cc(NS(=O)(=O)c3cn(C)cn3)ccc2O[C@H]1CN(C)Cc1ccc(C(=O)Nc2ccccc2N)cc1 | -11 | 36 | 37 | -4 | 5 | 0 | .
C/C=C/c1cnc2c(c1)C(=O)N([C@H](C)CO)C[C@H](C)[C@@H](CN(C)C(=O)C1CC1)O2 | . | 12 | -16 | . | 11 | 0 | .
CC[C@H](C)[C@@H]1NC(=O)c2cc([N+](=O)[O-])cc(F)c2NCCCC[C@@H](C(N)=O)NC(=O)[C@H](CCCCN)NC1=O | -13 | . | -5 | ? | -3 | 0 | -18%
CCC[C@@H](CN1CCC[C@H]1CN1C(N)=NC[C@@H]1Cc1ccccc1)N1C[C@@H](Cc2ccccc2)N(CCc2ccc(Cl)c(Cl)c2)C1=N | -13 | -9 | 4 | 30* | . | 0 | -9%
Cc1ccnc(NC(c2ccsc2)c2ccc3ccc(C)nc3c2O)c1 (centres undefined) | 19 | -19 | 18 | 55* | . | 0 | -13%
CS(=O)(=O)N1CCCCN2[C@H](C1)[C@H](c1ccc(C#Cc3ccccn3)cc1)[C@@H]2CO | -18 | -5 | . | 32* | -7 | 0 | -16%
CN(C)CCCNC(=O)c1ccc(-c2cc(O)c3ncccc3c2)cc1 | 19 | . | 6 | 87* | -7 | 1 | 1.8µM*
CCCC(=O)NC(c1ccc(N(C)C)cc1)c1ccc2cccnc2c1O (centres undefined) | 95* | . | 36 | 50* | 3 | 2 | 1.5µM*
C[C@@H]1CCCCO[C@H](CN(C)C(=O)C2CCCCC2)[C@H](C)CN([C@@H](C)CO)C(=O)c2cc(NC(=O)Nc3cccc4ccccc34)ccc2O1 | 45 | 9 | 5 | -4 | 21 | 0 | .
O=C(Nc1ccccc1F)N1CC(=O)N2[C@@H](CO)[C@@H](c3ccc(-c4ccc(F)cc4)cc3)[C@@H]2C1 | . | -16 | . | . | . | 0 | .
O=C(COc1cc(F)ccc1[N+](=O)[O-])Nc1ccc(N2CCCCC2)cc1 | -2 | -4 | -8 | ? | . | 0 | -35%
O=C(CCN1CCCCC1)NCC[C@H]1CC[C@H](NS(=O)(=O)c2cccc(F)c2)[C@@H](CO)O1 | -3 | 9 | -1 | 1 | 21 | -1 | .
C[C@H](CO)N1C[C@H](C)[C@@H](CN(C)Cc2ccc(Cl)c(Cl)c2)Oc2ccc(N(C)C)cc2CC1=O | 75* | -31 | -1 | 40* | 0 | -1 | -36%
COc1ccc(CN(C)C[C@@H]2OCCCC[C@H](C)Oc3ccc(NC(=O)Nc4ccc5c(c4)OCO5)cc3C(=O)N([C@@H](C)CO)C[C@@H]2C)cc1 | 12 | -45 | -59 | 22 | 5 | 0 | .
COc1ccc(C(CCNCc2ccc(N(C)C)cc2)c2ccccc2OC)cc1 (centres undefined) | 22 | -5 | 25 | 51* | 5 | 0 | 4.7µM*
Cc1c(C)n(Cc2ccccc2)c2ccc(C(=O)OCCN(C)C)cc12 | -28 | 5 | 2 | 28* | -20 | 0 | -29%
c1ccc(Cn2c(-c3ccccc3)nc3nc4ccccc4nc32)cc1 | 7 | -11 | . | . | -4 | 1 | .
CN1C(=O)c2cc(NC(=O)c3cccs3)ccc2OC[C@H]2O[C@@H](CC(=O)NCCN3CCCCC3)CC[C@@H]21 | -5 | 9 | 13 | -1 | 6 | 0 | .
CCCC#Cc1cnc2c(c1)C(=O)N([C@@H](C)CO)C[C@H](C)[C@@H](CN(C)C(=O)Cc1cccnc1)O2 | . | -5 | 6 | -4 | 7 | 0 | .
O=C1N[C@@H](Cc2ccccc2)COCc2cnnn2CC[C@H]1Cc1cccc(F)c1 | . | 8 | . | . | . | 0 | .
CC(=O)Nc1cccc2c1O[C@@H](CN(C)C(=O)OC(C)(C)C)[C@@H](C)CN(C)C2=O | . | 8 | . | . | . | 0 | .
